In ChEMBL document CHEMBL1146966, “Beta'-hydroxy-alpha,beta-unsaturated ketones: a new pharmacophore for the design of anticancer drugs” (2006):

What was measured:
Type in all cases: functional
WiDr = experiment: Antiproliferative activity against WiDr cell line after 48 hrs by SRB assay; settings: Homo sapiens
In short: (§1)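 Human solid tumor cells exposed 48 h to compound in duplicate at five tenfold dilutions, top final concentration 100 µM (DMSO stock at 400× that; controls got matching DMSO). Cells precipitated with ice-cold 50% TCA, fixed 60 min at 4 °C, stained by SRB, OD read at 490 nm. Percentage growth from OD at start versus end of exposure, corrected for medium-only background. GI50 = concentration giving PG +50 (NCI protocol); means of two to four experiments.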

A2780 = experiment: Antiproliferative activity against A2780 cell line after 48 hrs by SRB assay; settings: Homo sapiens, A2780, 48 h; in short: as §1
SW1573 = experiment: Antiproliferative activity against SW1573 cell line after 48 hrs by SRB assay; settings: Homo sapiens, SW1573, 48 h; in short: as §1

GI50 (A2780) | GI50 (SW1573) | SMILES | GI50 (WiDr)
21 µM | 30 µM | CC(=O)/C=C/C1CCCCC1 | 23 µM
20 µM | 31 µM | CC(C)C/C=C/C(=O)c1ccccc1 | 22 µM
2.6 µM | 13 µM | CC(C)CC(O)CC(=O)/C=C\c1ccccc1 (stereo not drawn) | 16 µM
21 µM | 33 µM | CC(C)C/C=C(/C(=O)c1ccccc1)c1ccccc1 | 21 µM
3.9 µM | 12 µM | Cc1ccc(/C=C\C(=O)CC(O)CC(C)C)cc1 (stereo not drawn) | 15 µM
3.3 µM | 4.3 µM | O=C(/C=C/c1ccccc1)CC(O)c1ccccc1 (stereo not drawn) | 14 µM
91 µM | 79 µM | CCCCCC/C=C/C(C)=O | 56 µM
5.5 µM | 11 µM | CC(C)CC(O)C(C)C(=O)/C=C\c1ccc(Br)cc1 (stereo not drawn) | 12 µM
9.9 µM | 26 µM | CC(C)(C)/C=C/C(=O)CC(O)C(C)(C)C (stereo not drawn) | 59 µM
18 µM | 24 µM | CC(C)C/C=C(\CO)C(=O)c1ccccc1 | 19 µM
1.8 µM | 3.1 µM | O=C(/C=C/C1CCCCC1)CC(O)C1CCCCC1 (stereo not drawn) | 2.9 µM
16 µM | 30 µM | O=C(/C=C/CCCCCCCCCCBr)CC(O)CCCCCCCCCCBr (stereo not drawn) | 32 µM
17 µM | 27 µM | CC(C)C/C=C/C(=O)CC(O)CC(C)C (stereo not drawn) | 21 µM
26 µM | 25 µM | CCCCCC/C=C/C(=O)CC(O)CCCCCC (stereo not drawn) | 31 µM
> 100 µM | > 100 µM | C/C(=C\CC(C)C)C(=O)c1ccccc1 | > 100 µM
28 µM | 36 µM | C/C(=C\C1CCCCC1)C(=O)c1ccccc1 | 41 µM
